Results taken from PubChem BioAssay.
Inconclusive results are not listed.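 How the source made its calls, unless noted: active means cell viability at or below a set limit in both duplicate runs, the limit being the all-compound median minus 4 SD (cut at about 23% in these data, passing the limit was not always enough); inconclusive means no clear call, values can overlap the other calls; inactive means the rest.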

What was measured:
[1] = S. cerevisiae growth inhibition in permissive medium (OD615), pilot counter-assay for S. cerevisiae lifespan shortening project, permissive growth control (AID 705;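 active means growth inhibition above 25% in both replicates, a cutoff set 3 SD above the mean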); conditions: OD615, 24 h, at 10 µM, active compounds read high
Procedure, shortened: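 System: engineered DeaD yeast; Medium: permissive raffinose/galactose medium; Compound dosing: 10 µM single dose, 0.25% DMSO; Incubation: 4 h cell pre-growth, 24 h exposure at 30 °C; Technique: OD at 615 nm; Evaluation: growth inhibition from lowered OD615 after 24 h.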

[2] = S. cerevisiae growth inhibition in restrictive medium, OD615, pilot screen, restrictive growth control, yeast lifespan reduction project (AID 706;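 active means growth inhibition above a set limit, 3 SD over mean compound inhibition, in both replicates, cut at about 43% in these data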;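 further: modified DeaD lifespan yeast strain shifted to restrictive glucose medium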); conditions: OD615, 48 h, at 10 µM, active compounds read high
Procedure, shortened: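 Material: modified S. cerevisiae; buffer or medium: CSMM-D glucose medium; doses: one concentration, 10 µM final, 0.25% DMSO; incubation: 48 h compound exposure at 30 °C; detection: optical density at 615 nm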

[3] = doxorubicin toxicity protection in MRP-1 cells – H69AR cells, CellTiter-Glo, duplicate, MRP-1 activator project, pilot screen (AID 807;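 active means viability increase at or above a cutoff of the median across tested compounds plus 3 SD, cut at about 8.5% in these data, passing the limit was not always enough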;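 further: compound pretreatment 18-22 h then 72 h combined with doxorubicin; 0% = doxorubicin alone and 100% = vehicle without doxorubicin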); conditions: H69AR viability with doxorubicin, CellTiter-Glo luminescence; at 10 µM; active compounds read high
[4] = viability of HCT116 without oncogenic beta-catenin – human colon tumor cells, pilot screen (AID 823); conditions: HCT116 beta-catenin knockout viability, CellTiter-Glo, 60 h; at 10 µM; active compounds read low;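 further: 0% = wells killed by 20 µM Hyamine and 100% = untreated DMSO cell wells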
[5] = viability of PTEN-null HCT116 cells – cell-based, HCT116 clonal line, CellTiter-Glo, pilot screen (AID 824;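 active means viability at or below 27.92% in each of two runs, the all-compound median minus 4 SD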;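 further: 0% = 20 µM Hyamine control and 100% = vehicle cell control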); conditions: HCT116 PTEN-deleted viability, 60 h, at 10 µM, active compounds read low
[6] = RAM pathway blockade in budding yeast – dse1pr::URA3 reporter, 5-FOA selection, pilot screen (AID 869;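 active means inhibition over a set limit, the all-compound mean plus 3 SD, in both replicate runs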;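 further: 0% = DMSO wells with no growth and 100% = 10 µM 1-NA-PP1 with full growth; RAM network block rescues cells from 5-FOA so hits raise OD615 growth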); conditions: S. cerevisiae dse1pr::URA3 5-FOA growth, OD615, 2 d; at 10 µM; active compounds read high; strain carries analog-sensitive mutant Cbk1 kinase
[7] = RAM signaling pathway blockade in yeast – S. cerevisiae, Pdr1DBD-CYC8 efflux-inhibited sensitized strain, primary screen (AID 1298;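 active means RAM network inhibition above 8.4% in each of two replicates, 3 SD over the compound average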;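 further: 0% = DMSO untreated cells without growth and 100% = 10 µM 1-NA-PP1 full growth; higher means more yeast growth rescued from 5-FOA killing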); conditions: S. cerevisiae cbk1-as DSE1-URA3 strain, 5-FOA growth OD615, 2 d; at 50 µM; active compounds read high

Nc1c(S(=O)(=O)c2ccccc2)c2nc3ccccc3nc2n1Cc1ccco1
inactive: growth inhibition [1] -25.5% | growth inhibition [2] -16.2% | viability increase [3] -3.97% | viability [4] 78.8% | viability [5] 73.8% | inhibition [6] 2.83% | RAM network inhibition [7] 7.51%

Cc1cccc(OCCCC(=O)Nc2ccc(N3CCOCC3)cc2)c1
inactive: growth inhibition [1] -17% | growth inhibition [2] -11.5% | viability increase [3] -0.5% | viability [4] 90.7% | viability [5] 96.8% | inhibition [6] 2.59% | RAM network inhibition [7] 3.73%

CCOC(=O)CON1C(=O)C(C)(C)N(OCC(=O)OCC)C(=O)C1(C)C
inactive: growth inhibition [1] -0.865% | growth inhibition [2] -9.37% | viability increase [3] -0.75% | viability [4] 104% | viability [5] 101% | inhibition [6] 0.38% | RAM network inhibition [7] 1.33%

Cn1c(NC(=O)c2ccccc2)cc(=O)n(C)c1=O
inactive: growth inhibition [1] -19% | growth inhibition [2] -9.99% | viability increase [3] -1.36% | viability [4] 100% | viability [5] 93.8% | inhibition [6] 1.12% | RAM network inhibition [7] 1.26%

CC(C)N1C(=O)CCC1C(=O)NCCc1ccc(Cl)cc1 (stereo unspecified)
inactive: growth inhibition [1] -1.75% | growth inhibition [2] 3.14% | viability increase [3] 0.32% | viability [4] 100% | viability [5] 97.3% | inhibition [6] 0.29% | RAM network inhibition [7] -0.47%

COc1ccc2[nH]c(C)c(CN3CCC(C)CC3)c(=O)c2c1
inactive: growth inhibition [1] 0.03% | growth inhibition [2] -2.44% | viability increase [3] -2.02% | viability [4] 98.5% | viability [5] 90.8% | inhibition [6] 1.03% | RAM network inhibition [7] 2.42%

COc1ccc(OC)c(NC(=O)c2cnc3n(c2=O)CCS3)c1
inactive: growth inhibition [1] -1.9% | growth inhibition [2] -0.45% | viability increase [3] -1.5% | viability [4] 100% | viability [5] 95.9% | inhibition [6] 2.48% | RAM network inhibition [7] 7.21%

Cc1cccc2sc(NC(=O)c3ccc(Cl)s3)nc12
inactive: growth inhibition [1] -21.9% | growth inhibition [2] -21.5% | viability increase [3] -7.7% | viability [4] 68.7% | viability [5] 56% | inhibition [6] 2.64% | RAM network inhibition [7] 5.32%

CC1=C(C(=O)OC(C)C)C(c2c(O)ccc3ccccc23)NC(=O)N1 (stereo unspecified)
inactive: growth inhibition [1] 2.06% | growth inhibition [2] -6.33% | viability increase [3] -3.16% | viability [4] 93.9% | viability [5] 90.7% | inhibition [6] 1.88% | RAM network inhibition [7] 2.42%

COc1nc(NC(C)(C)C)nc(Oc2ccc(=O)n(C)n2)n1
inactive: growth inhibition [1] -0.24% | growth inhibition [2] -10.7% | viability increase [3] 0.23% | viability [4] 102% | viability [5] 96.5% | inhibition [6] 0.495% | RAM network inhibition [7] 5.11%

CCOC(=O)c1c(C)oc2cc(Br)c(O)c(Br)c12
inactive: growth inhibition [1] -19% | growth inhibition [2] -14.6% | viability increase [3] -2.05% | viability [4] 93.6% | viability [5] 85.7% | inhibition [6] 0.86% | RAM network inhibition [7] 0.68%

CCNc1cc2oc(=O)c(CN3CCOCC3)c(C)c2cc1C
inactive: growth inhibition [1] 4.16% | growth inhibition [2] 6.97% | viability increase [3] -1.46% | viability [4] 91% | viability [5] 94.5% | inhibition [6] 2.04% | RAM network inhibition [7] 0.2%

COc1cccc(C2CC(=O)N3CN(c4ccccc4F)CSC3=C2C#N)c1 (stereo unspecified)
inactive: growth inhibition [1] 6.38% | growth inhibition [2] 2.71% | viability increase [3] -1.76% | viability [4] 102% | viability [5] 94.3% | inhibition [6] 2.96% | RAM network inhibition [7] 5.8%

CCN(CC)S(=O)(=O)c1ccc(C2CNC(=O)C2)cc1 (stereo unspecified)
inactive: growth inhibition [1] -6.66% | growth inhibition [2] -3.95% | viability increase [3] 1.75% | viability [4] 106% | viability [5] 102% | inhibition [6] 1.48% | RAM network inhibition [7] -0.31%

COc1ccc(OCC(=O)OCCN2C(=O)c3ccccc3C2=O)cc1
inactive: growth inhibition [1] 3.16% | growth inhibition [2] -3.81% | viability increase [3] -0.31% | viability [4] 101% | viability [5] 106% | inhibition [6] 0.97% | RAM network inhibition [7] 8.21%

CC(C)c1nc(SCC(=O)N2CCOCC2)c2c(=O)n(C)c(=O)n(C)c2n1
inactive: growth inhibition [1] 2.91% | growth inhibition [2] -8.92% | viability increase [3] -1.75% | viability [4] 102% | viability [5] 95.6% | inhibition [6] 2.57% | RAM network inhibition [7] -2.21%

O=C(c1ccco1)N1CCN(c2nc3ccsc3c(=O)s2)CC1
inactive: growth inhibition [1] -0.135% | growth inhibition [2] 6.59% | viability increase [3] -3.19% | viability [4] 97.1% | viability [5] 94.3% | inhibition [6] 2.1% | RAM network inhibition [7] 5.38%

c1ccc(N2CCN(c3nnnn3-c3ccccc3)CC2)cc1
inactive: growth inhibition [1] -10.6% | growth inhibition [2] 3.73% | viability increase [3] -0.01% | viability [4] 76% | viability [5] 75.7% | inhibition [6] 1.12% | RAM network inhibition [7] 9%
